Experimental data from ChEMBL document CHEMBL4270591, “Exploitation of new chalcones and 4H-chromenes as agents for cancer treatment” (Eur J Med Chem, 2018).

Legend:
MCF7 [1] = assay: Anticancer activity against human MCF7 cells assessed as cell viability at 10 uM after 72 hrs by sulforhodamine B assay relative to control; type: functional; details: MCF7, 72 h, read-out: Activity
[2] = Cytotoxicity against human MCF10A cells assessed as cell viability at 30 uM after 72 hrs by sulforhodamine B assay relative to control; type: cell-based, MCF-10A; details: read-out: Activity
Hs-578T [3] = assay: Anticancer activity against human Hs 578T cells assessed as cell viability at 30 uM after 72 hrs by sulforhodamine B assay relative to control; type: functional; details: read-out: Activity
Hs-578T [4] = assay: Anticancer activity against human Hs 578T cells assessed as cell viability at 10 uM after 72 hrs by sulforhodamine B assay relative to control; type: functional; details: read-out: Activity
[5] = Cytotoxicity against human MCF10A cells assessed as cell viability at 10 uM after 72 hrs by sulforhodamine B assay relative to control; type: cell-based, MCF-10A; details: read-out: Activity
MCF7 [6] = assay: Anticancer activity against human MCF7 cells assessed as cell viability at 30 uM after 72 hrs by sulforhodamine B assay relative to control; type: functional; details: MCF7, 72 h, read-out: Activity
MCF-10A = assay: Cytotoxicity against human MCF10A cells after 72 hrs by sulforhodamine B assay; type: cell-based
Summary of the method: (§1)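 Cells seeded at 3000 cells/100 µL per well, left to adhere overnight (18-20 h), then exposed to a range of compound concentrations for 72 h. Vehicle control was 0.5% DMSO. Cytotoxicity was read by sulforhodamine B at 490 nm, with 690 nm as background. IC50 came from sigmoidal variable-slope nonlinear regression on log-transformed data, from at least three independent experiments, each in triplicate.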

Hs-578T [7] = assay: Anticancer activity against human Hs 578T cells after 72 hrs by sulforhodamine B assay; type: functional, cell-based; summary of the method: as §1
MCF7 [8] = assay: Anticancer activity against human MCF7 cells after 72 hrs by sulforhodamine B assay; type: functional, cell-based; details: MCF7, 72 h; summary of the method: as §1

Row | Structure (SMILES) | viability at 10 µM (MCF7 [1]) | viability at 72 h, 30 µM [2] | viability at 30 µM (Hs-578T [3]) | viability at 10 µM (Hs-578T [4]) | viability at 72 h, 10 µM [5] | viability at 30 µM (MCF7 [6]) | IC50 (MCF-10A) | IC50 (Hs-578T [7]) | IC50 (MCF7 [8])
1 | COc1cccc(C(=O)/C=C/c2cc(Br)cc(OC)c2O)c1 | 77.3% | 47% | 69.8% | 74.2% | 33.5% | 63.1% |  |  | 
2 | COc1cc(Br)cc2c1OC(N)=C(C#N)C2CC(=O)c1ccccc1 (stereo not given) | 99.1% | 45.9% | 155% | 100% | 45.9% | 36.7% |  |  | 
3 | COC(=O)C1=C(N)Oc2ccc(Br)cc2C1CC(=O)c1ccc(Cl)cc1 (stereo not given) | 67.6% |  |  |  |  | 32.4% |  |  | 
4 | COC(=O)C1=C(N)Oc2ccc(Br)cc2C1CC(=O)c1ccccc1 (stereo not given) | 107% |  |  |  |  | 41.3% |  |  | 
5 | COC(=O)C1=C(N)Oc2c(OC)cc(Br)cc2C1CC(=O)c1ccc(Cl)cc1 (stereo not given) | 80.3% | 47.8% | 90.2% | 63% | 40.9% | 33.8% |  |  | 
6 | N#CC1=C(N)Oc2c(F)cc(F)cc2C1CC(=O)c1ccccc1 (stereo not given) | 99.6% | 128% | 144% | 92.4% | 53.8% | 76.9% |  |  | 
7 | Cc1ccc(C(=O)/C=C/c2cc(F)cc(F)c2O)cc1 | 33.9% |  |  |  |  | 35.3% |  |  | 
8 | COc1cc(Br)cc(/C=C/C(=O)c2ccc(C)cc2)c1O | 96.8% | 148% | 64.2% | 84.6% | 155% | 61.5% |  |  | 
9 | COc1cc(Br)cc(/C=C/C(=O)c2ccc(Br)cc2)c1O | 64.6% |  |  |  |  | 48.3% |  |  | 
10 | COC(=O)C1=C(N)Oc2c(OC)cc(Br)cc2C1CC(=O)c1cccc(OC)c1 (stereo not given) | 142% |  |  |  |  | 94.9% |  |  | 
11 | COc1cc(Br)cc(/C=C/C(=O)c2ccc(Cl)cc2)c1O | 53.3% | 47.8% | 60.3% | 53.8% | 35.2% | 28% | 12.1 µM | 5.33 µM | 5.15 µM
12 | COC(=O)C1=C(N)Oc2c(OC)cc(Br)cc2C1CC(=O)c1ccc(Br)cc1 (stereo not given) | 50.2% |  |  |  |  | 31.9% |  |  | 
13 | Cc1ccc(C(=O)CC2C(C#N)=C(N)Oc3ccc(Cl)cc32)cc1 (stereo not given) | 85.5% | 53.3% | 155% | 92.3% | 41.8% | 49% |  |  | 
14 | N#CC1=C(N)Oc2ccc(Br)cc2C1CC(=O)c1ccc(Br)cc1 (stereo not given) | 47.2% | 43.6% | 93.8% | 67.6% | 32.6% | 34.2% | 14.7 µM | 16.5 µM | 7.24 µM
15 | COc1cc(Br)cc(/C=C/C(=O)c2ccccc2)c1O | 67% | 40.7% | 106% | 46.9% | 34.4% | 28.1% |  |  | 
16 | COc1cc(Br)cc2c1OC(N)=C(C#N)C2CC(=O)c1ccc(Cl)cc1 (stereo not given) | 49.6% | 41.6% | 90.7% | 90.7% | 36.8% | 33.3% |  |  | 
17 | O=C(/C=C/c1cc(F)cc(F)c1O)c1ccccc1 | 110% | 41.4% | 114% | 96.5% | 37.4% | 37.6% |  |  | 
18 | COc1cc(Br)cc2c1OC(N)=C(C#N)C2CC(=O)c1ccc(C)cc1 (stereo not given) | 116% |  |  |  |  | 52.8% |  |  | 
19 | Cc1ccc(C(=O)/C=C/c2cccc(Br)c2)cc1 | 60.4% |  |  |  |  | 34% |  |  | 
20 | COc1cccc2c1C(=O)c1c(O)c3c(c(O)c1C2=O)C[C@@](O)(C(=O)CO)C[C@@H]3O[C@H]1C[C@H](N)[C@H](O)[C@H](C)O1 [DOXORUBICIN] |  |  |  |  |  |  | 1.54 µM | 0.52 µM | 
21 | COc1ccc(O)c(/C=C/C(=O)c2ccc(Cl)cc2)c1 | 86.9% | 48% | 102% | 106% | 35.7% | 29.3% |  |  | 
22 | COC(=O)C1=C(N)Oc2ccc(Cl)cc2C1CC(=O)c1ccccc1 (stereo not given) | 87.2% |  |  |  |  | 44.2% |  |  | 
23 | COC(=O)C1=C(N)Oc2ccc(Br)cc2C1CC(=O)c1ccc(Br)cc1 (stereo not given) | 72.5% | 43.2% | 94.8% | 90% | 39.9% | 34.8% |  |  | 
24 | N#CC1=C(N)Oc2ccccc2C1CC(=O)c1ccccc1 (stereo not given) | 82.7% |  |  |  |  | 78.6% |  |  | 
25 | COc1cc(Br)cc2c1OC(N)=C(C#N)C2CC(=O)c1ccc(Br)cc1 (stereo not given) | 39.7% |  |  |  |  | 33.1% |  |  | 
26 | COC(=O)C1=C(N)Oc2c(OC)cccc2C1CC(=O)c1ccc(Cl)cc1 (stereo not given) | 89.8% |  |  |  |  | 63.8% |  |  | 
27 | O=C(/C=C/c1ccccc1O)c1ccccc1 | 71.9% |  |  |  |  | 32.1% |  |  | 
28 | Cc1ccc(C(=O)CC2C(C#N)=C(N)Oc3ccc(Br)cc32)cc1 (stereo not given) | 69% | 33.5% | 46.3% | 88.8% | 133% | 32.3% |  |  | 
29 | COc1cccc(C(=O)/C=C/c2cc(Cl)ccc2O)c1 | 38.2% |  |  |  |  | 26.3% |  |  | 
